High-throughput results as filed in PubChem BioAssay.
MrgX1 ag: agonists of human MrgX1 receptor | MrgX1-HEK293 cells, Fluo-4 calcium fluorescence, agonist mode; stronger effect = higher value | B-score at 10 µM | 310,000 compounds, 0.44% hits;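 active = calcium response B-score plate-corrected fluorescence ratio at least 3 library SD, with starting fluorescence B-score inside 5 SD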
Target sequence (Q96LB2 whole entry, looked up): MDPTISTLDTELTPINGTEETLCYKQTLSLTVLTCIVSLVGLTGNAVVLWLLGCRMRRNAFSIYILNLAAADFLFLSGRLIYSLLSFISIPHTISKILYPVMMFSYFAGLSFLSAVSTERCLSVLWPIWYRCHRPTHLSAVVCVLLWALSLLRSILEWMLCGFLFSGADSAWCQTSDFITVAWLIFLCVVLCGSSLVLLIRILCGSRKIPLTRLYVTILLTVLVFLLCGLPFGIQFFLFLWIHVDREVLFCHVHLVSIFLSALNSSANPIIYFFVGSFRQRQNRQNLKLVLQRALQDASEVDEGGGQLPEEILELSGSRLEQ
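Material: MrgX1-expressing HEK293 cells / Dosing: compound as first of three additions / Incubation: overnight seeding, then 1 h dark dye loading / Signal: Fluo-4 NW calcium fluorescence / Evaluation: B-scored fluorescence response ratio / Benchmarks: positive and negative control wells on each plate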
RGS4 pot: RGS4 potentiation or activation | 310,000 compounds, 0.92% hits | AID 463111 | HEK293 M3R/inducible RGS4, carbachol calcium flux Fluo4; stronger effect = lower value | B-score at 10 µM;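 active = B-score of the integrated calcium signal more than 4 SD below the library mean, with starting fluorescence not abnormally high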;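 also: negative B-score means reduced calcium response which marks RGS4 activation or potentiation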
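Reagent: ECmax carbachol challenge; Test system: M3R-expressing HEK293 line, RGS4 induced by doxycycline; Schedule: overnight RGS4 induction, 30 min dye load 37 °C, 20 min compound RT; Detection: calcium dye Fluo4 fluorescence; Read-out: Agonist-evoked peak-minus-minimum fluorescence over baseline, integrated ratio, B score.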
RGS4 block: inhibitors of human RGS4; P49798; HEK293 M3R/RGS4 inducible, Fluo-4 calcium flux; stronger effect = higher value; triggered by carbachol at its EC20; B-score at 10 µM; 310,000 compounds, 0.45% hits; AID 463165;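 active = B-score, a plate-corrected calcium signal, over three deviations above library mean, with baseline fluorescence within five deviations of library mean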;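 also: RGS4 expression induced by doxycycline in cells with stable M3 receptor; B-score is computed from the integrated fluorescence ratio over baseline after carbachol; higher B-score means a larger calcium signal and so more RGS4 inhibition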
Target sequence (P49798 whole entry, looked up): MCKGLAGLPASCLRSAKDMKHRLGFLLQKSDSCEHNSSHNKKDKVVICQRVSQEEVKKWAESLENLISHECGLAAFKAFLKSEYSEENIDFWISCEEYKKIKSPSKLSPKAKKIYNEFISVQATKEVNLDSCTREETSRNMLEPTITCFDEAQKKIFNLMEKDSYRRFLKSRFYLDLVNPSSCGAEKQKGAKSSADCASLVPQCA
MrgX1 PAM: allosterically activates human MrgX1 receptor signaling; B-score at 10 µM; MrgX1-HEK293, Fluo-4 calcium flux, FDSS; stronger effect = higher value; 310,000 compounds, 0.63% hits;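 active = plate-corrected calcium response at least 3 library SD above typical, normal starting fluorescence, not activating the receptor alone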;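 also: compound read alongside a low EC10 to EC30 dose of BAM8-22 agonist; peak minus trough fluorescence over baseline measured at the second addition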
MrgX1 antag: human MrgX1 receptor antagonism, primary screen. Q96LB2. MRGX1-HEK293 calcium flux, Fluo-4, BAM8-22 antagonism; stronger effect = lower value. B-score at 10 µM. 310,000 compounds, 1.3% hits. AID 588676;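 active = calcium-response B-score plate-corrected more than 3 library SD below zero, starting fluorescence within 5 deviations, no agonist response on first addition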;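 also: peak minus trough fluorescence over baseline after final BAM8-22 challenge near maximal dose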
* marks the source's active call; other numbers are inactive results. Sampled rows, rich in hits. Any-hit rate of the full collection: about 3.5%.

For c1ccc(-c2cn(-c3ccccc3)c3ncnc(N4CCCCC4)c23)cc1 the results were MrgX1 ag inactive, RGS4 pot inactive, RGS4 block inactive, MrgX1 PAM inactive and MrgX1 antag inactive.
CN(C)c1cc[n+](CC(=O)N2c3ccccc3Sc3ccccc32)cc1 was read as MrgX1 ag inactive, RGS4 pot -8.1*, RGS4 block inactive, MrgX1 PAM inactive and MrgX1 antag inactive.
For COc1ccc(C2CCCN2C(=O)Nc2ccc(F)cc2)cc1OC (centres undefined) the results were MrgX1 ag inactive, RGS4 pot inactive, RGS4 block inactive, MrgX1 PAM inactive and MrgX1 antag inactive.
For O=C(O)C(NC(=O)C1CCCN1C(=O)OCc1ccccc1)c1ccccc1 (centres undefined) the results were MrgX1 ag inactive, RGS4 pot inactive, RGS4 block inactive, MrgX1 PAM inactive and MrgX1 antag inactive.
O=C(O)/C=C/c1ccc([N+](=O)[O-])o1 was read as MrgX1 ag inactive, RGS4 pot inactive, RGS4 block inactive, MrgX1 PAM inactive and MrgX1 antag -5.2*.
`CCN1C(=O)CC2(C[N+]3(C)CCC2CC3)C1=O` (centres undefined) gave MrgX1 ag inactive, RGS4 pot -7.2*, RGS4 block inactive, MrgX1 PAM inactive and MrgX1 antag inactive.
For COc1ccccc1N(CC(=O)NCCSCc1ccc(C)cc1)S(=O)(=O)c1ccccc1 the results were MrgX1 ag inactive, RGS4 pot -10*, RGS4 block inactive, MrgX1 PAM inactive and MrgX1 antag inactive.
`Cc1ccc(Sc2c([N+](=O)[O-])ncn2C)cc1` gave MrgX1 ag inactive, RGS4 pot inactive, RGS4 block inactive, MrgX1 PAM inactive and MrgX1 antag inactive.
Screening COc1ccc(S(=O)(=O)N2CCCCCC2)cc1C(=O)N(C)Cc1ccc(Cl)cc1Cl returned MrgX1 ag inactive, RGS4 pot inactive, RGS4 block inactive, MrgX1 PAM 14* and MrgX1 antag inactive.
Screening CCCCC(=O)N(c1ccc(C(=O)O)cc1)c1nc(-c2ccc(Cl)cc2)c(CC)s1 returned MrgX1 ag inactive, RGS4 pot -7.4*, RGS4 block inactive, MrgX1 PAM inactive and MrgX1 antag inactive.
For CCOC(=O)COc1ccccc1/C=N\NC(=O)c1cc2c(ccc3ccccc32)o1 the results were MrgX1 ag inactive, RGS4 pot -8.8*, RGS4 block inactive, MrgX1 PAM inactive and MrgX1 antag inactive.
Screening Cc1ccn2c(=O)nc(SCC(=O)N3CCCC3)nc2c1 returned MrgX1 ag inactive, RGS4 pot inactive, RGS4 block inactive, MrgX1 PAM inactive and MrgX1 antag inactive.
Screening COc1cccc2c1OCC(C(=O)Nc1nccs1)=C2 returned MrgX1 ag 28*, RGS4 pot inactive, RGS4 block inactive, MrgX1 PAM inactive and MrgX1 antag inactive.
Screening COc1cccc(-c2nnc(SCC(=O)NCc3ccc4c(c3)OCO4)n2Cc2ccco2)c1 returned MrgX1 ag inactive, RGS4 pot inactive, RGS4 block inactive, MrgX1 PAM inactive and MrgX1 antag inactive.
`O=C(CSCC(=O)N1CCCCC1)Nc1nc(-c2cccs2)cs1` gave MrgX1 ag inactive, RGS4 pot inactive, RGS4 block inactive, MrgX1 PAM inactive and MrgX1 antag inactive.
CC(NC(=O)C(=O)c1cn(CC(=O)N2CCOCC2)c2ccccc12)c1ccccc1 (centres undefined) was read as MrgX1 ag inactive, RGS4 pot inactive, RGS4 block inactive, MrgX1 PAM inactive and MrgX1 antag inactive.
`CC(C)(C)c1ccc(C(=O)c2cn[nH]c2-c2ccccc2O)cc1` gave MrgX1 ag inactive, RGS4 pot inactive, RGS4 block inactive, MrgX1 PAM inactive and MrgX1 antag inactive.
`O=C(/C=C/c1ccc(OC2CSC2)cc1)c1ccccc1` gave MrgX1 ag inactive, RGS4 pot -7.5*, RGS4 block inactive, MrgX1 PAM inactive and MrgX1 antag inactive.
Cc1cc(NC(=O)CN2C(=O)NC3(CCCCC3C)C2=O)no1 (centres undefined) was read as MrgX1 ag inactive, RGS4 pot inactive, RGS4 block inactive, MrgX1 PAM inactive and MrgX1 antag inactive.
c1ccc(-c2ccccc2OCCCCN2CCCCCC2)cc1 was read as MrgX1 ag inactive, RGS4 pot -7*, RGS4 block inactive, MrgX1 PAM inactive and MrgX1 antag inactive.
Cn1ccc(C(=O)Oc2ccc(C(=O)Nc3ccc(F)cc3F)cc2)n1 was read as MrgX1 ag inactive, RGS4 pot inactive, RGS4 block inactive, MrgX1 PAM inactive and MrgX1 antag inactive.
For Cn1cccc1/C=N\NC(=O)C1COc2ccc(C(C)(C)C)cc2O1 (centres undefined) the results were MrgX1 ag inactive, RGS4 pot inactive, RGS4 block inactive, MrgX1 PAM 8.1* and MrgX1 antag inactive.
CCOC(=O)c1cccc(NC(=O)c2ccc(N(C)C)cc2)c1 was read as MrgX1 ag inactive, RGS4 pot inactive, RGS4 block inactive, MrgX1 PAM inactive and MrgX1 antag inactive.
`COc1ccccc1CNC(=O)C1CCC(CNS(=O)(=O)c2ccccc2)CC1` (centres undefined) gave MrgX1 ag inactive, RGS4 pot inactive, RGS4 block inactive, MrgX1 PAM inactive and MrgX1 antag inactive.
`COc1ccc(-c2csc(=Nc3ccccc3)n2CCO)cc1` gave MrgX1 ag inactive, RGS4 pot inactive, RGS4 block inactive, MrgX1 PAM 15* and MrgX1 antag inactive.
Screening CCCCNc1c(-c2ccc(-c3ccc(C(C)=O)cc3)c(OC)c2)nc2cnccn12 returned MrgX1 ag inactive, RGS4 pot -11*, RGS4 block inactive, MrgX1 PAM inactive and MrgX1 antag inactive.
`CC1=NOC(=O)/C1=C\c1ccc(-c2cccc(Cl)c2)o1` gave MrgX1 ag inactive, RGS4 pot -8.9*, RGS4 block inactive, MrgX1 PAM inactive and MrgX1 antag inactive.
For O=C(O)c1ccc(CN(c2ccccc2)S(=O)(=O)c2ccccc2)cc1 the results were MrgX1 ag inactive, RGS4 pot inactive, RGS4 block inactive, MrgX1 PAM inactive and MrgX1 antag inactive.
Cc1nc2nc(-c3cccs3)cn2nc1C was read as MrgX1 ag inactive, RGS4 pot -7*, RGS4 block inactive, MrgX1 PAM inactive and MrgX1 antag inactive.
